Screens as filed in PubChem.
GPR7 antagonist = antagonists of human GPR7 (neuropeptides B/W receptor 1) | P48145 | GPR7-expressing cells, fluorescence antagonist assay | inhibition, % at 4.4 µM | hit rate 1.1% among 290,000; in the data active = inhibition above about 16%, passing the limit was not always enough;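 also: cells stimulated with the agonist NPW; 0% = agonist with vehicle and 100% = vehicle without agonist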
TRPML3 ag = activates the human TRPML3 channel | Q8TDD5 | HEK293 TRPML3-YFP, Fluo-8 calcium fluorescence; 100% = the carbachol control signal | activation, % at 3 µM | hit rate 0.29% among 220,000 | AID 1448;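 active = activation above its plate's cutoff, the mean activation of the plate's test wells plus 3 SD, cut at about 12% in these data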;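 also: 0% = DMSO only wells and 100% = carbachol wells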
Target sequence (Q8TDD5 whole entry, looked up): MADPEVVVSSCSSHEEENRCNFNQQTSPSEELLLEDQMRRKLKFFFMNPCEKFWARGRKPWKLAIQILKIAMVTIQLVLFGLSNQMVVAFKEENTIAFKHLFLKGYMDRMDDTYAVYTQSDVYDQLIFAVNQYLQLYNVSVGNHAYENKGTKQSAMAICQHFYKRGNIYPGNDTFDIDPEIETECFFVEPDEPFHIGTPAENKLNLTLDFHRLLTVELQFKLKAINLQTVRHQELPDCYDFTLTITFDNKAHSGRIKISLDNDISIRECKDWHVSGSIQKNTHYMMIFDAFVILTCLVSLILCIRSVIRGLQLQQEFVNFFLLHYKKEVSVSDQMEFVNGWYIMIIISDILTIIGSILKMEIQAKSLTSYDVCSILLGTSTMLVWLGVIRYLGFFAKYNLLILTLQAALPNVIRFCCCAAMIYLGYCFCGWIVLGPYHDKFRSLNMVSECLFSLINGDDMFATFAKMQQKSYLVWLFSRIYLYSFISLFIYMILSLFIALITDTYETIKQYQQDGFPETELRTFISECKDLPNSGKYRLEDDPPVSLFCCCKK
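Test system: HEK293 cells stably carrying human TRPML3-YFP; Doses: single dose, 3 µM final nominal compound, 0.3% DMSO final; Schedule: dye loading 1 h 37 °C then 30 min ambient, 125 s read; Technique: Fluo-8 calcium fluorescence; Benchmarks: high control carbachol 87 µM, low control DMSO.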
CHO parental Ca = signal in parental CHO cells, OX1R antagonist counter-screen | parental CHO-K1, ATP-induced calcium, Fluo-8 fluorescence | inhibition, % at 5.6 µM | hit rate 0.63% among 330,000 | AID 463079;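 active = inhibition above that plate's mean sample inhibition plus 3 SD, cut at about 26% in these data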;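 also: 0% = ATP-challenged DMSO wells and 100% = DMSO wells without ATP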
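Material – parental CHO cells · Reagent – ATP stimulus · Compound – single nominal dose of 5.6 µM per compound · Detection – Fluo-8 fluorescence · Read-out basis – percent inhibition of calcium signal · Controls – ATP-challenged DMSO wells low, unchallenged DMSO wells high · Repeats – no replicates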
OX1R antag-1 = blocks the human orexin 1 receptor; OX1R-expressing cells, FRET antagonist read-out; inhibition, % at 6.6 µM; hit rate 1.8% among 330,000; in the data active = inhibition mostly above about 38%, no sharp cut-off; inactive = mostly below about 40%;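 also: 0% = agonist challenge alone and 100% = reference antagonist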
OX1R antag-2 = human HCRTR1 antagonism; CHO/OX1R cells, Fluo-8 calcium fluorescence, orexin A; inhibition, % at 5 µM; hit rate 0.43% among 330,000; O43613;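 active = inhibition above its plate's threshold, mean inhibition of all tested compounds on the plate plus 3 SD, cut at about 37% in these data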;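 also: 0% = orexin A challenge wells and 100% = SB-334867-A antagonist wells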
TRPN1 ag = agonists of zebrafish TRPN1 channel; HEK293 zebrafish TRPN1-YFP, Fluo-8 calcium fluorescence; 100% = response to 87 µM carbachol; activation, % at 3 µM; hit rate 0.18% among 220,000;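 active = activation above its plate's cutoff, the mean activation of test wells on that plate plus 3 SD, cut at about 19% in these data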;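 also: 0% = DMSO alone and 100% = 87 µM carbachol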
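Control set: carbachol 87 µM as high control, DMSO as low control; system: HEK293 stable line with zebrafish TRPN1-YFP; read-out: % activation versus carbachol response; detection: intracellular calcium fluorescence with Fluo-8; doses: single test compound dose, 3 µM nominal, 0.3% DMSO; schedule: dye 1 h 37 °C plus 30 min RT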
TRPN1 ag 2 = counter-screen for TRPML3 agonists: agonists of zebrafish TRPN1 channel. activation, % at 3 µM. HEK293 zebrafish TRPN1-YFP, Fluo-8 calcium fluorescence; scaled: carbachol wells 100%, DMSO wells 0%. hit rate 10% among 310. shares compounds with TRPML3 ag. AID 1525;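 active = mean activation over replicates above a set limit taken from the earlier TRPN1 channel primary screen, cut at about 19% in these data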;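 also: 100% = carbachol and 0% = 0.3% DMSO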
TRPML3 ag conf = human TRPML3 agonism, confirmation. shares compounds with TRPML3 ag. HEK293 TRPML3-YFP, Fluo-8 calcium fluorescence; 100% set by carbachol, 0% by DMSO. activation, % at 3 µM. hit rate 80% among 310;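 active = activation above a set limit derived from the earlier primary screen, cut at about 12% in these data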
* hit, by the source's call; . = no result shown. Most compounds without a hit are left out; they make up all but 3.2% or so of the library.

SMILES	GPR7 antagonist	TRPML3 ag	CHO parental Ca	OX1R antag-1	OX1R antag-2	TRPN1 ag	TRPN1 ag 2	TRPML3 ag conf
CC(C)N(C(=O)c1ccc2nc(-c3ccccc3)c(-c3ccccc3)nc2c1)C(C)C	-14.9	83.8*	-18.1	10.9	-37.1	-1.0	-1.4	104.1*
Cc1nnc(-c2ccccc2)c(=O)n1/N=C/c1c(O)ccc2ccccc12	-12.1	13.2*	2.5	31.3	15.8	14.6	1.9	0.8
Cc1occc1C(=O)N(C)Cc1nc(-c2ccccc2)no1	-10.1	.	-5.2	17.0	-13.1	.	.	.
CC(=O)OCCCNc1cc(Sc2ccc(C)cc2)c2nonc2c1[N+](=O)[O-]	-3.0	0.5	1.4	18.0	1.1	0.9	.	.
CSc1nsc(/C=C/Nc2cccc(Cl)c2)c1C#N	-6.5	39.7*	-4.0	38.7	-20.5	0.6	0.4	14.1*
O=C(C1Cc2ccccc2CN1S(=O)(=O)c1cccs1)N1CCCCC1 (stereo unspecified)	1.5	15.1*	-7.4	23.8	-17.7	-0.7	0.2	51.7*
O=C(Cc1ccc(Cl)c(Cl)c1)Nc1ccccc1N1CCOCC1	-7.3	51.4*	-25.2	17.4	-37.3	-0.4	1.0	66.8*
COc1ccc(NC(=O)[C@@H]2CCCN2S(=O)(=O)c2ccc(Cl)cc2)cc1	.	.	-11.5	21.9	4.5	.	.	.
CCN(C1CCCCC1)S(=O)(=O)c1cc(C)ccc1OC	4.4	22.4*	4.3	33.6	-13.5	-1.3	-1.6	34.8*
COc1cccc(CN(Cc2ccco2)C(c2ccc(F)cc2)c2nnnn2C(C)(C)C)c1 (stereo unspecified)	11.7	25.5*	18.8	30.7	4.1	0.5	6.1	26.1*
CCCOc1ccc(C(=O)NNC(=O)CCNC(=O)c2ccco2)cc1OC	.	.	-14.7	13.3	-17.9	.	.	.
Cn1c(=O)c2c(nc(Cl)n2CCOc2ccccc2)n(C)c1=O	-9.6	.	3.1	6.6	2.2	.	.	.
COc1ccc(S(=O)(=O)N2CCCCCC2)cc1N(C)S(=O)(=O)c1ccc(C)cc1	10.3	55.4*	-15.4	15.8	-22.2	1.6	1.8	48.8*
CCOc1ccc(NC(=O)CNC(=O)c2ccc([N+](=O)[O-])cc2)cc1	-12.7	0.9	-10.5	31.5	-3.1	0.0	.	.
Cc1ccccc1N1CCN(S(=O)(=O)c2ccccc2)CC1	-5.7	64.5*	-6.9	2.7	-11.3	-0.6	-2.0	35.9*
Cc1cc(C(=O)c2ccc(C(C)(C)C)cc2)c(NC(=O)CCl)s1	-0.8	-0.1	-14.7	-3.7	-25.8	0.3	.	.
COc1ccccc1N1CCN(C(=O)C2CCCCN2S(=O)(=O)c2ccc(C)cc2)CC1 (stereo unspecified)	-11.1	13.8*	-19.4	11.7	-24.6	0.7	0.1	10.5
O=C(CN(CCc1ccccc1)C(=O)c1csnn1)NCc1ccc(F)cc1	5.6	.	-25.6	44.7	-10.3	.	.	.
C=CCN1C=CC(=C/C=C(/C#N)C(=O)OCC)C=C1	-2.0	11.8*	10.5	60.5*	19.2	16.2	17.7	14.4*
O=C(CSc1ccccc1F)NNC(=O)c1ccncc1	.	.	7.5	-4.4	3.8	.	.	.
CC(=O)Nc1ccc(Nc2c3c4c(cccc4n(C)c2=O)C(=O)c2ccccc2-3)cc1	-2.6	0.3	-14.9	28.5	-15.9	0.6	.	.
CN(CC(=O)O/N=C(\N)c1cccc([N+](=O)[O-])c1)S(=O)(=O)c1ccccc1	10.7	95.5*	-10.1	14.9	-21.8	0.1	1.7	36.4*
O=C1CCC(C(=O)N2CCCCCC2)CN1Cc1cccc(C(F)(F)F)c1 (stereo unspecified)	-10.9	.	-8.1	16.8	-12.8	.	.	.
Cc1cc(C(C)c2ccccc2)c(O)c(CN2CCOCC2)c1C (stereo unspecified)	-15.0	15.7*	0.2	26.0	-18.0	0.2	-2.5	33.2*
